Laboratory results as given in ChEMBL document CHEMBL4257512, “Synthesis and antiplasmodial activity of purine-based C-nucleoside analogues” (Medchemcomm, 2018).

Tests used:
Plasmodium falciparum [1] = assay: Antiplasmodial activity against chloroquine-sensitive Plasmodium falciparum 3D7 asynchronous cultures infected in human erythrocytes measured after 72 hrs by SYBR Green1 dye based fluorescence assay; assay type: functional, organism-based; conditions: 3D7, 72 h
Method in brief: (§1)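 Parasites kept in human erythrocytes at 5% hematocrit in RPMI-1640 (HEPES) with 0.5% AlbuMaxII, 0.2% glucose, 0.2% bicarbonate, 15 µM hypoxanthine, 37 °C, CO₂. Two-fold serial dilutions spanning 5 µM to 78 nM were applied to asynchronous cultures at 0.8-1% parasitaemia, 1% haematocrit, for 72 h. SYBR Green I lysis buffer was added for 2 h, with fluorescence read at Ex 485/Em 535 nm. IC50 was derived from DNA signal against drug-free controls.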

[2] = Selectivity index, ratio of CC50 for African green monkey Vero cells to IC50 for chloroquine-sensitive Plasmodium falciparum 3D7 asynchronous cultures infected in human erythrocytes; assay type: toxicity, cell-based; conditions: read-out: Ratio CC50/IC50
Plasmodium falciparum [3] = assay: Antiplasmodial activity against chloroquine-resistant Plasmodium falciparum K1 asynchronous cultures infected in human erythrocytes measured after 72 hrs by SYBR Green1 dye based fluorescence assay; assay type: functional, organism-based; conditions: K1, 72 h; method in brief: as §1
[4] = Resistance index, ratio of IC50 for chloroquine-resistant Plasmodium falciparum K1 asynchronous cultures infected in human erythrocytes to IC50 for chloroquine-sensitive Plasmodium falciparum 3D7 asynchronous cultures infected in human erythrocytes; assay type: functional
[5] = Cytotoxicity against African green monkey Vero cells after 3 days by resazurin dye based fluorescence assay; assay type: cell-based; conditions: chlorocebus sabaeus
Method in brief: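 VERO kidney cells kept in MEM with 15% FBS, 5% CO₂, 37 °C. Cells exposed to serial compound dilutions for three days. Then 10% resazurin added as viability marker. Fluorescence read at Ex 530 ± 25 nm / Em 590 ± 25 nm. Median cytotoxic concentration (CC₅₀) calculated from readings.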

[6] = Selectivity index, ratio of CC50 for African green monkey Vero cells to IC50 for chloroquine-resistant Plasmodium falciparum K1 asynchronous cultures infected in human erythrocytes; assay type: toxicity, cell-based; conditions: read-out: Ratio CC50/IC50
Plasmodium falciparum [7] = assay: Growth inhibition of Plasmodium falciparum D6 infected in human erythrocytes assessed as reduction in [3H]-isoleucine incorporation pretreated for 24 hrs followed by [3H]-isoleucine addition and measured after 18 hrs by liquid scintillation counting method; assay type: functional, organism-based
Plasmodium falciparum [8] = assay: Growth inhibition of Plasmodium falciparum ITG2 infected in human erythrocytes assessed as reduction in [3H]-isoleucine incorporation pretreated for 24 hrs followed by [3H]-isoleucine addition and measured after 18 hrs by liquid scintillation counting method; assay type: functional, organism-based

| SMILES | IC50 (Plasmodium falciparum [1]) [µM] | selectivity ratio [2] | IC50 (Plasmodium falciparum [3]) [µM] | Ratio IC50 [4] | CC50 at 72 h [5] [µM] | selectivity ratio [6] | IC50 (Plasmodium falciparum [7]) [µM] | IC50 (Plasmodium falciparum [8]) [µM] |
| --- | --- | --- | --- | --- | --- | --- | --- | --- |
| COC(=O)C[C@@H]([C@H]1O[C@@H]2OC(C)(C)O[C@@H]2[C@H]1OCc1ccccc1)n1cnc2c(N)ncnc21 | 4.44 | 15.4 | 4.79 | 1.07 | 68.4 | 14.3 |  |  |
| CC1(C)O[C@H]2O[C@H]([C@@H](CCO)n3cnc4c(N)ncnc43)[C@H](Oc3ccccc3[N+](=O)[O-])[C@H]2O1 | 3.13 | 11.5 | 2.37 | 0.9 | 51.8 | 12.7 |  |  |
| CCOC(=O)C[C@H]([C@H]1O[C@@H]2OC(C)(C)O[C@@H]2[C@H]1OCc1ccccc1)n1cnc2c(NCc3ccccc3)ncnc21 | 3.6 | 14.8 | 2.27 | 0.63 | 53.3 | 23.5 |  |  |
| CCCCCCCCCCCCNc1ncnc2c1ncn2[C@H](CC(=O)OCC)[C@H]1O[C@@H]2OC(C)(C)O[C@@H]2[C@H]1OCc1ccccc1 | 1.01 | 44.5 | 2.57 | 2.54 | 45 | 17.5 |  |  |
| CN(C/C=C/CN)C[C@H]1O[C@@H](n2cnc3c(N)ncnc32)[C@H](O)[C@@H]1O |  |  |  |  |  |  | 2 to 3 | 2 to 3 |
| CC1(C)O[C@H]2O[C@H]([C@@H](CCO)n3cnc4c(NCc5ccccc5)ncnc43)[C@H](OCc3ccccc3)[C@H]2O1 | 4.11 | 18.2 | 4.99 | 1.21 | 74.9 | 15 |  |  |
| CC(=O)c1ccc(-n2cnc3c(N)ncnc32)cc1 | > 5 |  |  |  |  |  |  |  |
| CCOC(=O)C[C@@H]([C@H]1O[C@@H]2OC(C)(C)O[C@@H]2[C@H]1Oc1ccccc1N)n1cnc2c(N)ncnc21 | 4.47 | 20.1 | > 5 | >1.11 | 89.7 | < 17.9 |  |  |
| CCOC(=O)CCn1cnc2c(N)ncnc21 | > 5 |  |  |  |  |  |  |  |
| CCCCCCCCCCCCNc1ncnc2c1ncn2[C@@H](CC(=O)OCC)[C@H]1O[C@@H]2OC(C)(C)O[C@@H]2[C@H]1OCc1ccccc1 | 0.88 | 92.6 | 1.13 | 1.28 | 81.5 | 72.1 |  |  |
| CC1(C)O[C@H]2O[C@H]([C@H](CCO)n3cnc4c(N)ncnc43)[C@H](Oc3ccccc3[N+](=O)[O-])[C@H]2O1 | 3.62 | 37.1 | 4.7 | 1.11 | 148 | 33.3 |  |  |
| CC(O)c1ccc(-n2cnc3c(N)ncnc32)cc1 (stereo not given) | > 5 |  |  |  |  |  |  |  |
| COC(=O)C[C@H]([C@H]1O[C@@H]2OC(C)(C)O[C@@H]2[C@H]1OCc1ccccc1)n1cnc2c(N)ncnc21 | 4.12 | 20.9 | 4.09 | 0.99 | 86.3 | 21.1 |  |  |
| CCOC(=O)C[C@H]([C@H]1O[C@@H]2OC(C)(C)O[C@@H]2[C@H]1Oc1ccccc1[N+](=O)[O-])n1cnc2c(N)ncnc21 | 4.24 | 28.1 | 4.25 | 1 | 119 | 28 |  |  |
| CCOC(=O)C[C@@H]([C@H]1O[C@@H]2OC(C)(C)O[C@@H]2[C@H]1Oc1ccccc1[N+](=O)[O-])n1cnc2c(N)ncnc21 | 3.56 | 27.1 | 4.93 | 1.38 | 96.3 | 19.5 |  |  |
| CC1(C)O[C@H]2O[C@H]([C@H](CCO)n3cnc4c(N)ncnc43)[C@@H](OCc3ccccc3)[C@H]2O1 | 4.52 | 40.9 | 4.09 | 1.29 | 148 | 31.5 |  |  |
| CC1(C)O[C@H]2O[C@H]([C@H](CC(=O)O)n3cnc4c(N)ncnc43)[C@H](Oc3ccccc3N)[C@H]2O1 | 4.82 | 13.9 | 3.72 |  | 67.1 | 18 |  |  |
| CCOC(=O)C[C@@H]([C@H]1O[C@@H]2OC(C)(C)O[C@@H]2[C@H]1OCc1ccccc1)n1cnc2c(NCc3ccccc3)ncnc21 | 1.61 | 35.7 | 1.14 | 0.7 | 57.5 | 50.4 |  |  |
| CC1(C)O[C@H]2O[C@H]([C@H](CCO)n3cnc4c(N)ncnc43)[C@H](OCc3ccccc3)[C@H]2O1 | 4.31 | 22.5 | 4.99 | 1.15 | 97.1 | 19.5 |  |  |
| CC1(C)O[C@H]2O[C@H]([C@H](CCO)n3cnc4c(NCc5ccccc5)ncnc43)[C@H](OCc3ccccc3)[C@H]2O1 | 3.99 | 19.6 | 4.44 | 0.75 | 61.2 | 25.8 |  |  |
